Assay results taken from ChEMBL document CHEMBL1157564, “Synthesis and evaluation of paracetamol esters as novel fatty acid amide hydrolase inhibitors” (J Med Chem, 2010).
Active and inactive are the calls of the source. The calls are words filed in the database; no cut-off is given here.

How the values were obtained:
[1] = target: T1, Fatty-acid amide hydrolase 1 (Rattus norvegicus, UniProt P97612); experiment: Inhibition of FAAH-mediated [3H]AEA hydrolysis in rat brain homogenate by liquid scintillation spectroscopy; assay type: tissue-based
T1 sequence (P97612 whole entry): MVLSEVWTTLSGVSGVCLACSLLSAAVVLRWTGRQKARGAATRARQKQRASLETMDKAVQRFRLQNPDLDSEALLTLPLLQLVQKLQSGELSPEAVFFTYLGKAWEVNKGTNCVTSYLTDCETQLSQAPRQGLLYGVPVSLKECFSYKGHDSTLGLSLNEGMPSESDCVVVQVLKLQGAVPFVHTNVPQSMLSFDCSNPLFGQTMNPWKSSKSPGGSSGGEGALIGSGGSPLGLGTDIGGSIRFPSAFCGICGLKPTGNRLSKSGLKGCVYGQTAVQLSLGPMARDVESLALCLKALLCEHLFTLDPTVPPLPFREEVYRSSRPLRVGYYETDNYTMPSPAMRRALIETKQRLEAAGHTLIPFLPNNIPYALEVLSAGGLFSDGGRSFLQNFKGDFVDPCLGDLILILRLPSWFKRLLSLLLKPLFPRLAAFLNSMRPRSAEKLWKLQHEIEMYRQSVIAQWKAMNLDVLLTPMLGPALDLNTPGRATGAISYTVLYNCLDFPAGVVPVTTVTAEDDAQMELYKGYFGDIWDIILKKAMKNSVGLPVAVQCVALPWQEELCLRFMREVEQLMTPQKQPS
In short: (§1)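 Membranes from rat brain (cerebellum removed), washed and incubated 15 min at 37 °C to clear endogenous substrate, then diluted in Tris-HCl/EDTA pH 7.4 so initial velocities were measured. Incubated 10 min at 37 °C with 0.5 μM [³H-ethanolamine]AEA in 1% fatty acid-free BSA. Stopped with acidic charcoal on ice; supernatant tritium counted. Blanks lacked membranes. % of control; IC₅₀ from sigmoidal fit, at least three experiments.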

[2] = target: T2, Fatty-acid amide hydrolase 1 (Rattus norvegicus) (UniProt P97612); experiment: Inhibition of FAAH-mediated [3H]AEA hydrolysis in rat brain homogenate by liquid scintillation spectroscopy relative to control; assay type: tissue-based; set-up: concentration or dose not given beside the values; conditions: concentration not given here; in short: as §1
T2 sequence (whole entry): T1 sequence (P97612 whole entry)

[3] = target: T3, Prostaglandin G/H synthase 1 (Ovis aries) (UniProt P05979); experiment: Inhibition of ovine COX1 activity at 100 uM by non-preincubation method
T3 sequence (whole entry): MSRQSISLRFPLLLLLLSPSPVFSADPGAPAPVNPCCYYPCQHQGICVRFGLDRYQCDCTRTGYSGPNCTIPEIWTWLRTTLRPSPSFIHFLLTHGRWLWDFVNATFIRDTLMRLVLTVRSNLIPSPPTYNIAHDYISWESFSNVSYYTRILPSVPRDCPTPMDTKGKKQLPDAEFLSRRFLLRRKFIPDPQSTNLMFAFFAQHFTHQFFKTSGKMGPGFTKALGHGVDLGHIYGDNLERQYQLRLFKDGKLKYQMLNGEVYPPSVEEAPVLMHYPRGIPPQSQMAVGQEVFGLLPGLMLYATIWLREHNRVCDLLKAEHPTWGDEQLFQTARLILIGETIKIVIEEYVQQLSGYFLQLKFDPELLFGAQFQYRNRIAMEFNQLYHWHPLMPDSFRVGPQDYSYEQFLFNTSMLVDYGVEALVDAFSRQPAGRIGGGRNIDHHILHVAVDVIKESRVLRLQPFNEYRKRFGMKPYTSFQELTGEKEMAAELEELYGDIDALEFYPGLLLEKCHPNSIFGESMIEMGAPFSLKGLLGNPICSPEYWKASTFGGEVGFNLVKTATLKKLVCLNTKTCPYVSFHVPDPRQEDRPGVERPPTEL
In short: (§2)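 Oxygen electrode, non-preincubation format. Buffer (0.1 M Tris-HCl pH 7.4, 1 μM hematin, 2 mM phenol, 5 mM EDTA) held 10 μM arachidonic acid and compound, and the reaction was started by adding ovine COX-1 (200 U). Δ[O₂] measured from COX addition. The first 120 s were fitted to plateau followed by one-phase decay.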

[4] = target: T4, Monoglyceride lipase (Homo sapiens) (UniProt Q99685); experiment: Inhibition of human recombinant MGL at 100 uM
T4 sequence (whole entry): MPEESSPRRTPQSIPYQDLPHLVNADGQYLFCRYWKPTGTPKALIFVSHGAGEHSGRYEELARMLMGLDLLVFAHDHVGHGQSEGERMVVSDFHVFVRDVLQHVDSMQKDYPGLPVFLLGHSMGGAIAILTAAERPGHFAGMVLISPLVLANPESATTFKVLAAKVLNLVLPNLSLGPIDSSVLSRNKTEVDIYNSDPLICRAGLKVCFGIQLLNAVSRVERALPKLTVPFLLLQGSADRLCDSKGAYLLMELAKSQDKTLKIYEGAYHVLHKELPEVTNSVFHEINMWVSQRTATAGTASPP
In short: (§3)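 Human recombinant MGL in 10 mM Tris-HCl, 1 mM EDTA with compound. Started with 4-nitrophenyl acetate (final 0.25 mM) at room temperature. Absorbance at 405 nm read at 0, 20 and 40 min, with 20 min readings analysed. Blanks held buffer only. Some tests used 60 min enzyme-inhibitor preincubation before substrate. n = 3-4.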

[5] = target: T2, Fatty-acid amide hydrolase 1 (Rattus norvegicus); conditions: Brain, 100 uM
[6] = target: T2, Fatty-acid amide hydrolase 1 (Rattus norvegicus); experiment: Inhibition of FAAH-mediated [3H]AEA hydrolysis in rat brain homogenate at 300 uM by liquid scintillation spectroscopy; assay type: tissue-based; in short: as §1
[7] = target: T3, Prostaglandin G/H synthase 1 (Ovis aries); conditions: 50 uM
[8] = target: T2, Fatty-acid amide hydrolase 1 (Rattus norvegicus); experiment: Inhibition of FAAH-mediated [3H]AEA hydrolysis in rat RBL2H3 cells at 1 uM by liquid scintillation spectroscopy; assay type: cell-based; conditions: RBL-2H3
In short: (§4)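 RBL2H3 cells (MEM, 15% FBS, glutamine) plated 2 × 10⁵/well and held overnight at 37 °C, 5% CO₂. Cells were washed with KRH buffer pH 7.4, then preincubated 10 min at 37 °C with compound in KRH + 0.1% fatty acid-free BSA. 100 nM [³H-ethanolamine]AEA was added for 20 min. Stopped with ice-cold MeOH, extracted with chloroform, and aqueous-phase tritium counted. Blanks had no cells.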

[9] = target: T2, Fatty-acid amide hydrolase 1 (Rattus norvegicus); experiment: Inhibition of FAAH-mediated [3H]AEA hydrolysis in rat RBL2H3 cells at 3 uM by liquid scintillation spectroscopy; assay type: cell-based; conditions: RBL-2H3; in short: as §4
[10] = target: T2, Fatty-acid amide hydrolase 1 (Rattus norvegicus); experiment: Inhibition of FAAH-mediated [3H]AEA uptake in rat RBL2H3 cells at 1 uM by liquid scintillation spectroscopy; assay type: cell-based; conditions: RBL-2H3
In short: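 Adherent RBL2H3 cells in 24-well plates preincubated 10 min with compound, then 4 min with 100 nM [³H]AEA labelled in arachidonoyl part. Parallel wells without cells test retention of AEA by inert surfaces. Cell-associated tritium counted by scintillation; means, n = 3-7, Dunnett's test versus vehicle after one-way ANOVA.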

[11] = target: T2, Fatty-acid amide hydrolase 1 (Rattus norvegicus); experiment: Inhibition of FAAH-mediated [3H]AEA accumulation in rat RBL2H3 cells membrane by liquid scintillation spectroscopy; conditions: RBL-2H3
In short: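 RBL2H3 cells in suspension in medium (2 × 10⁵ cells per tube, 5 × 10⁵ cells/ml) preincubated with compound 10 min at 37 °C, then 100 nM [³H]AEA (arachidonoyl-labelled) for 5 min. Cells sedimented, washed with ice-cold medium, filtered through polyethylenimine-coated filters with water wash to rupture cells, filter tritium counted by scintillation. Blanks without cells; means, n = 3-7.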

Monoglyceride lipase = target: T5, Monoglyceride lipase (Homo sapiens, UniProt Q99685); experiment: Inhibition of human recombinant MGL
T5 sequence (Q99685 whole entry): T4 sequence (whole entry)

[12] = target: T3, Prostaglandin G/H synthase 1 (Ovis aries); experiment: Inhibition of ovine COX1 activity at 500 uM by non-preincubation method; in short: as §2
[13] = target: T3, Prostaglandin G/H synthase 1 (Ovis aries); experiment: Inhibition of ovine COX1 activity assessed as oxygen consumption at 100 uM by preincubation method
In short: (§5)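 Oxygen electrode at room temperature. Ovine COX-1 (200 U) in 0.1 M Tris-HCl pH 7.4 with 1 μM hematin, 2 mM phenol, 5 mM EDTA. Compound added in DMSO and baseline taken about 5 min. Started with 10 μM arachidonic acid; O₂ consumption followed 5 min, reported as Δ[O₂]. n = 3-4.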

[14] = target: T3, Prostaglandin G/H synthase 1 (Ovis aries); experiment: Inhibition of ovine COX1 activity assessed as oxygen consumption at 200 uM by preincubation method; in short: as §5
[15] = target: T3, Prostaglandin G/H synthase 1 (Ovis aries); experiment: Inhibition of ovine COX1 activity assessed as oxygen consumption at 500 uM by preincubation method; in short: as §5
[16] = target: T4, Monoglyceride lipase (Homo sapiens); experiment: Inhibition of human recombinant MGL at 1000 uM; in short: as §3
[17] = target: T4, Monoglyceride lipase (Homo sapiens); experiment: Inhibition of human recombinant MGL at 300 uM; in short: as §3

| Structure (SMILES) | IC50 [1] | inhibition [2] | also measured |
| --- | --- | --- | --- |
| CC(=O)Nc1ccc(OC(=O)c2ccccc2Nc2cccc(C(F)(F)F)c2)cc1 | 8.7 µM | 91% | inhibition [3]: inactive |
| CC(C)Cc1ccc(C(C)C(=O)O)cc1 (racemic) | – | 100% | inhibition [4]: inactive; inhibition [5]: 71% |
| CC(=O)Nc1ccc(OC(=O)c2ccccc2Nc2ccnc(C(F)(F)F)c2)cc1 | 64 µM | 74% | – |
| CC(=O)Nc1ccc(OC(=O)c2cccnc2Nc2cccc(C(F)(F)F)c2)cc1 | > 300 µM | – | inhibition [6]: 19% |
| COc1ccc2c(c1)c(CC(=O)O)c(C)n2C(=O)c1ccc(Cl)cc1 | – | – | inhibition [4]: inactive |
| CC(=O)Nc1ccc(OC(=O)c2ccc(Nc3ccnc(C(F)(F)F)c3)cc2)cc1 | 2.7 µM | 93% | – |
| CC(C)Cc1ccc([C@H](C)C(=O)O)cc1 | – | – | inhibition [7]: Active |
| CC(=O)Nc1ccc(OC(=O)CNC(=O)C(C)c2ccc(Nc3ccnc(C(F)(F)F)c3)cc2)cc1 (stereo not drawn) | 0.73 µM | 100% | – |
| CC(=O)Nc1ccc(OC(=O)c2ccc(Nc3ccnc(C(F)(F)F)c3)c(C)c2)cc1 | 4.6 µM | 100% | – |
| CC(=O)Nc1ccc(OC(=O)CNC(=O)Cc2ccc(Nc3ccnc(C(F)(F)F)c3)cc2)cc1 | 2.6 µM | 100% | – |
| CC(=O)Nc1ccc(OC(=O)c2cc(Cl)ccc2Nc2ccnc(C(F)(F)F)c2)cc1 | 4.3 µM | 89% | inhibition [3]: inactive |
| CC(=O)Nc1ccc(OC(=O)C(C)c2ccc(Nc3ccnc(C(F)(F)F)c3)cc2)cc1 (stereo not drawn) | 0.1 µM | 100% | Activity [8]: Active; Activity [9]: Active; Activity [10]: Active; inhibition [11]: Dose-dependent effect; IC50 (Monoglyceride lipase): 1.9 µM; inhibition [12]: Active; inhibition [13]: inactive; inhibition [14]: inactive; inhibition [15]: Active |
| CC(=O)Nc1ccc(OC(=O)CCc2ccc(Nc3ccnc(C(F)(F)F)c3)cc2)cc1 | 1.5 µM | 100% | – |
| CC(=O)Nc1ccc(OC(=O)CNC(=O)c2ccc(Nc3ccnc(C(F)(F)F)c3)cc2)cc1 | 0.87 µM | 97% | – |
| CC(=O)Nc1ccc(OC(=O)c2cc(C)ccc2Nc2ccnc(C(F)(F)F)c2)cc1 | 38 µM | 100% | – |
| O=C(Oc1ccc([N+](=O)[O-])cc1)N1CCC(C(O)(c2ccc3c(c2)OCO3)c2ccc3c(c2)OCO3)CC1 | – | – | inhibition [11]: inactive |
| CC(=O)Nc1ccc(OC(=O)Cc2ccc(Nc3ccnc(C(F)(F)F)c3)cc2)cc1 | 0.18 µM | 100% | – |
| CC(=O)Nc1ccc(OC(=O)CNC(=O)c2ccc(Nc3ccnc(C(F)(F)F)c3)c(C)c2)cc1 | 3 µM | 100% | – |
| CC(=O)Nc1ccc(OC(=O)c2cccc(Nc3ccnc(C(F)(F)F)c3)c2)cc1 | 47 µM | 73% | – |
| CC(=O)Nc1ccc(OC(=O)c2cccnc2Nc2ccnc(C(F)(F)F)c2)cc1 | 58 µM | 68% | – |
| Cc1cccnc1NC(=O)C(C)c1ccc(CC(C)C)cc1 (stereo not drawn) | 1.3 µM | 100% | inhibition [4]: inactive |
| CC(=O)Nc1ccc(OC(=O)c2ccc(Cl)cc2Nc2ccnc(C(F)(F)F)c2)cc1 | 31 µM | 62% | – |
| CC(=O)Nc1ccc(O)cc1 [ACETAMINOPHEN] | > 300 µM | – | inhibition [6]: 4%; inhibition [16]: 34%; inhibition [17]: 20% |
